The results in this text go back to ChEMBL document CHEMBL1137851, “2-Substituted benzoxazinone analogues as anti-human coronavirus (anti-HCoV) and ICAM-1 expression inhibition agents” (Bioorg Med Chem Lett, 2004).

Converted amounts (≈) assume the structure as drawn. Numbered stars: 1 amine (or outer) side, 2 acyl side, 3 side chain; on linkers, the order of the positions; unused ones are H or OH. Bridge positions count the residues as written; N and C are the ends. Square brackets hold non-standard residues; d marks the D form. Peptide text beside a SMILES is read from it. I, II: the chains in the order shown. Actinocin(1to9) = Cc1c2oc3c(C)ccc(C(=O)[*:2])c3nc-2c(C(=O)[*:1])c(N)c1=O; NMeV = CN[C@H](C(=O)O)C(C)C; Sar = CNCC(=O)O

The test system of one assay is MRC5. In words: inhibitory concentration against anti-human coronavirus (HCoV) was determined in MRC-5 cells (human fibroblasts); Inactive. The class given is functional, cell-based. In a few lines:
(§1)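 MRC-5 human fibroblasts (1.0×10^5 cells/mL in 3% FBS-DMEM) seeded and held 24 h at 37 °C, then infected with HCoV strain 229E at 20 TCID₅₀/well for 2 h at 37 °C. Compound added afterwards at various concentrations, in triplicate. Cell viability read by XTT after 4 days at 37 °C. Actinomycin D served as positive control.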
Regarding `COc1cccc2c(=O)oc(-c3ccccc3Br)nc12`, the IC50 entry was “Not Active”. The same measure, in the same setting: next, `O=c1oc(-c2ccccc2Cl)nc2c1ccc1ccccc12`: “Not Active”.

In the case of `O=c1oc(-c2ccccc2F)nc2c1ccc1ccccc12`, the IC50 entry is reported as “Not Active”. The same measure, in the same setting: next, `O=c1oc(-c2ccccc2Br)nc2c1ccc1ccccc12`: “Not Active”.

System in another assay: not listed separately
In words: Effective dose for inhibition of intercellular adhesion molecule 1 (ICAM 1) expression. It counts as functional.
Molecule `COc1cccc2c(=O)oc(-c3ccc(Cl)cc3)nc12` gave an ED50 of 0.5 µg/mL (≈ 1.74 µM). Consider `COc1cccc2c(=O)oc(-c3ccc(Br)cc3)nc12`, for which the ED50 turned out to be 1 µg/mL (≈ 3.01 µM).

Another assay has as its system MRC5. The assay is described as follows: inhibitory concentration against anti-human coronavirus (HCoV) was determined in MRC-5 cells (human fibroblasts). It counts as functional, cell-based. In a few lines:
as §1
As for `COc1cccc2c(=O)oc(-c3ccccc3Cl)nc12`, the IC50 came to 5.79 µg/mL (≈ 20.1 µM). Molecule `COc1cccc2c(=O)oc(-c3ccccc3F)nc12` returned an IC50 of 1.92 µg/mL (≈ 7.08 µM). On the same count and under the same terms, next, `Cc1c2oc3c(C)ccc(C(=O)N[C@@H]4C(=O)N[C@H](C(C)C)C(=O)N5CCC[C@H]5C(=O)N(C)CC(=O)N(C)[C@@H](C(C)C)C(=O)O[C@@H]4C)c3nc-2c(C(=O)N[C@@H]2C(=O)N[C@H](C(C)C)C(=O)N3CCC[C@H]3C(=O)N(C)CC(=O)N(C)[C@@H](C(C)C)C(=O)O[C@@H]2C)c(N)c1=O` [DACTINOMYCIN] (I: T[dV]P[Sar][NMeV] / II: T[dV]P[Sar][NMeV]; ester I:1-I:C, II:1-II:C; linker I:N-II:N via Actinocin(1to9)): 0.02 µg/mL (≈ 0.0159 µM); `COc1cccc2c(=O)oc(-c3cccc(Cl)c3)nc12`: 5.06 µg/mL (≈ 17.6 µM); `COc1cccc2c(=O)oc(-c3ccc(Cl)cc3)nc12`: 7.59 µg/mL (≈ 26.4 µM). On the same count and under the same terms, next, `COc1cccc2c(=O)oc(-c3ccc(Br)cc3)nc12`: 6.08 µg/mL (≈ 18.3 µM); `COc1cccc2c(=O)oc(-c3ccccc3)nc12`: 6.83 µg/mL (≈ 27 µM).

As a reminder, the IC50 is the point on the concentration scale where inhibition reaches its midpoint. Read a high IC50 as a need for much substance.
